Published values collected from several papers.
Each line is one published result; the experiments were not run side by side.
Read-out: cell growth or viability

Cc1ccc(C(C)C)c(OC2=C(Cl)C(=O)c3ccccc3C2=O)c1  IC50 (SK-BR-3; MTT; 24 h): > 60 µg/mL
COc1cccc(NC(=S)N/N=C/c2cccc3cc4ccccc4nc23)c1  IC50 (SK-BR-3; MTT; 48 h): > 50000 nM
COc1cc([C@@H]2c3cc4c(cc3[C@H](O)[C@H]3COC(=O)[C@H]23)OCO4)cc(OC)c1OC  IC50 (MP41; ATP luminescence; 72 h): 6.49 nM
COc1ccc(Nc2ncnc3c2ncn3Cc2ccc(C(=O)Nc3ccccc3N)cc2)cc1  IC50 (U-266; MTT; 72 h): 4210 nM
O=c1cc(OCc2cc(-c3ccccn3)no2)c2ccccc2o1  IC50 (HL-60; MTS; 72 h): > 100000 nM
CC(C)CNC(=S)N/N=C/c1cccc2cc3ccccc3nc12  IC50 (SK-BR-3; MTT; 48 h): > 50000 nM
COc1cc(C(=O)c2nc(-c3ccc4cc[nH]c4c3)c[nH]2)cc(OC)c1OC  IC50 (M14; MTS; 72 h): 14.3 nM
C[C@H]1[C@H](C)CC[C@]2(C)CC[C@]3(C)C(=CC(=O)[C@@H]4[C@@]5(C)CC[C@@H](O)[C@](C)(C(=O)NCc6cn(-c7ccc(Cl)cc7)nn6)[C@@H]5CC[C@]43C)[C@H]12  IC50 (HDF; MTT; 24 h): 191000 nM
COc1cccc2c1C(=O)c1c(O)c3c(c(O)c1C2=O)C[C@@](O)(C(=O)CO)C[C@@H]3O[C@H]1C[C@H](N)[C@H](O)[C@H](C)O1  IC50 (CHO-K1; ATP luminescence; 72 h): 340 nM
FC(F)(F)c1cc(OCc2cc(-c3ccccn3)no2)c2ccccc2n1  IC50 (HL-60; MTS; 72 h): > 100000 nM
NC1=NN(c2ccc([N+](=O)[O-])cc2[N+](=O)[O-])C(=O)C1N=Nc1ccccc1C(=O)O (stereo not shown)  IC50 (Vero; MTT; 72 h): 54400 nM
CC(=O)O[C@H]1C(=O)[C@@]2(C)[C@H]([C@H](OC(=O)c3ccccc3)[C@]3(O)C[C@H](OC(=O)[C@H](O)[C@@H](NC(=O)c4ccccc4)c4ccccc4)C(C)=C1C3(C)C)[C@]1(OC(C)=O)CO[C@@H]1C[C@@H]2O  IC50 (M14; MTS; 72 h): 0.2 nM
COc1ccc(Nc2ncnc3c2ncn3Cc2ccc(C(=O)NO)cc2)cc1  IC50 (U-266; MTT; 72 h): 1110 nM
CCS(=O)(=O)Nc1ccc(Oc2ccc(F)cc2F)c(-c2cn(C)c(=O)c3[nH]ccc23)c1  IC50 (MP41; ATP luminescence; 72 h): 99.6 nM
C[C@H]1[C@H](C)CC[C@]2(C)CC[C@]3(C)C(=CC(=O)[C@@H]4[C@@]5(C)CC[C@@H](O)[C@](C)(C(=O)NCc6cn(-c7ccccc7)nn6)[C@@H]5CC[C@]43C)[C@H]12  IC50 (HDF; MTT; 24 h): 181000 nM
N/C(=N\O)c1ccc(-c2cc(CNc3cccc4cccnc34)on2)cc1  IC50 (HL-60; MTS; 72 h): 2800 nM
COc1cc(C(=O)c2nc(-c3cccc4[nH]ccc34)c(C)[nH]2)cc(OC)c1OC  IC50 (M14; MTS; 72 h): 17.2 nM
c1ccc(Oc2ccc(Nc3c4c(nc5ccccc35)CCC4)cc2)cc1  IC50 (RAW264.7; resazurin; 72 h): 40800 nM
COc1nnc2ccc(N3CCC(c4ccc(OCCN5CCN(C)C(=O)[C@H]5C)cc4)CC3)nn12  IC50 (MP41; ATP luminescence; 72 h): 90.4 nM
